For 52 compounds, IC50 and Activity results are on record in ChEMBL document CHEMBL4359903, “1,2,4-Oxadiazole derivatives targeting EGFR and c-Met degradation in TKI resistant NSCLC” (Eur J Med Chem, 2019).

What is called IC50 is the point on the concentration scale where inhibition reaches its midpoint.

Molecules are shown by their SMILES. Activity calls are given as the source filed them. The calls are words filed in the database; no cut-off is given here.

Assay [1] has as its system A549. Kind of assay: Antiproliferative activity against wild type human A549 cells assessed as reduction in cell viability incubated for 72 hrs by MTT assay. Type of assay: functional, cell-based. The conditions noted are these: A549, 72 h.
Assay [2] relates to PC-9. Kind of assay: Antiproliferative activity against human PC9 cells harbouring EGFR delE746-A750 mutant assessed as reduction in cell viability incubated for 72 hrs by MTT assay. Type of assay: functional, cell-based. The conditions noted are these: PC-9, 72 h. For orientation: Tetrazolium assays rely on reduction of a dye to a coloured formazan, in cell work by metabolically active cells.

Assay [3] deals with NCI-H1975. Nature of the assay: Antiproliferative activity against human NCI-H1975 cells harbouring EGFR L858R/T790M double mutant assessed as reduction in cell viability incubated for 72 hrs by MTT assay. As to conditions: NCI-H1975, 72 h. The class given is functional, cell-based.
A short description of assay [4]: Antiproliferative activity against human CL68 cells harbouring EGFR delE746-A750/T790M mutant assessed as reduction in cell viability incubated for 72 hrs by MTT assay. The class given is functional, cell-based.
The subject of assay [5] is CL97. Kind of assay: Antiproliferative activity against human CL97 cells harbouring EGFR G719A/T790M mutant assessed as reduction in cell viability incubated for 72 hrs by MTT assay. The class given is functional, cell-based. The conditions noted are these: CL97, 72 h.
Assay [6] concerns MDA-MB-231. Kind of assay: Antiproliferative activity against human MDA-MB-231 cells assessed as reduction in cell viability incubated for 72 hrs by MTT assay. The conditions noted are these: MDA-MB-231, 72 h. The class given is functional, cell-based. The essentials: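 MTT viability assay after 72 h of drug exposure. Cells seeded at 5000 per well in 10% FBS and left overnight, then treated in 5% FBS. MTT added for 1 h, dye dissolved in DMSO, absorbance read at 570 nm. Viability given relative to vehicle-treated cells.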

Assay [7] has as its target Epidermal growth factor receptor (Homo sapiens) (UniProt P00533). Kind of assay: Induction of EGFR degradation in human MDA-MB-231 cells assessed as reduction in EGFR expression incubated for 48 hrs by immunoblot analysis. Type of assay: cell-based. A digest of the protocol: (§1)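 After 48 h treatment, cells were scraped and lysed in 1% SDS, 50 mM Tris-HCl pH 8.0, 10 mM EDTA with protease and phosphatase inhibitors. Lysates sonicated, protein measured by BCA, equal amounts run on SDS-PAGE and blotted to nitrocellulose. Primary antibodies (EGFR, c-Met, S473-Akt, Akt, GAPDH) used at 1:1000 overnight at 4 °C, HRP secondaries at 1:5000, ECL detection.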
On the technique in general: A western blot detects proteins with antibodies after separation by electrophoresis.

Assay [8] has as its target Hepatocyte growth factor receptor (Homo sapiens) (UniProt P08581). Nature of the assay: Induction of c-MET degradation in human MDA-MB-231 cells assessed as reduction in c-Met expression incubated for 48 hrs by immunoblot analysis. The class given is cell-based. A digest of the protocol:
as §1

Sequence of Hepatocyte growth factor receptor (Homo sapiens) (P08581 whole entry): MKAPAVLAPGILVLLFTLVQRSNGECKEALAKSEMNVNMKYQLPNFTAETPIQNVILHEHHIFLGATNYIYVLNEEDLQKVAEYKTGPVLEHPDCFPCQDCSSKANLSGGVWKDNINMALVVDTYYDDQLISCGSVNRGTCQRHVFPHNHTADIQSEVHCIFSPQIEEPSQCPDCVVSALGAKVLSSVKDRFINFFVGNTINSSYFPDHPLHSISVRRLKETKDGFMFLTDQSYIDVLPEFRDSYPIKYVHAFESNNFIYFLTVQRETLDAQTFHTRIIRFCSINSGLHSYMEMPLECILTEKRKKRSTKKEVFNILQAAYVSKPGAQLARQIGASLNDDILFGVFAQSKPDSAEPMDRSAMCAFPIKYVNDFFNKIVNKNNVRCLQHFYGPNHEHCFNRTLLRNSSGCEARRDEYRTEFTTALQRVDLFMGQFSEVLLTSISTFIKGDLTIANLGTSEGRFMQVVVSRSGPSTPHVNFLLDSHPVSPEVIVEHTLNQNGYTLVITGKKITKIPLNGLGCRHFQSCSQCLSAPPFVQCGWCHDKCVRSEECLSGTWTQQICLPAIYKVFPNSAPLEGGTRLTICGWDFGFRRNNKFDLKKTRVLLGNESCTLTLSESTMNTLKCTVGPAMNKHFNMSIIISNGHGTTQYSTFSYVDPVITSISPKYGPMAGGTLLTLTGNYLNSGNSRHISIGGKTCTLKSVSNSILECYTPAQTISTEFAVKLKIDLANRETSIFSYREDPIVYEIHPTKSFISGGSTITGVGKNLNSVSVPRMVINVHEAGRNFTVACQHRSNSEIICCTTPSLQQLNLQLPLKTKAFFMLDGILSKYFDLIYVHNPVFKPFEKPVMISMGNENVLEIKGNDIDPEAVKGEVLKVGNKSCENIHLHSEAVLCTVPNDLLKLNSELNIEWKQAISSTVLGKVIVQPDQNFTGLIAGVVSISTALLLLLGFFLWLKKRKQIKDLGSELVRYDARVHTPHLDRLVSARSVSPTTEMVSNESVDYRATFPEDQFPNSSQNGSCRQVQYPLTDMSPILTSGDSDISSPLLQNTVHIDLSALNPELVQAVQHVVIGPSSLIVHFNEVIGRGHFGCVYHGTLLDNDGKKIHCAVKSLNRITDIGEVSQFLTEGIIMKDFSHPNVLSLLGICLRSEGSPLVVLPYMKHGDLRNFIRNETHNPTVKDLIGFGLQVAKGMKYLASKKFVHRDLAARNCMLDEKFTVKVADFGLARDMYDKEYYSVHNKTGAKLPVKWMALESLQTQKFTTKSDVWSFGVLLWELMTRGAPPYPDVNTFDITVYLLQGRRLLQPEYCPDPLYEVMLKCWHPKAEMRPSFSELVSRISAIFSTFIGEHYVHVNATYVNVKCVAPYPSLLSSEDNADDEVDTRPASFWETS
Sequence of Epidermal growth factor receptor (Homo sapiens) (P00533 whole entry): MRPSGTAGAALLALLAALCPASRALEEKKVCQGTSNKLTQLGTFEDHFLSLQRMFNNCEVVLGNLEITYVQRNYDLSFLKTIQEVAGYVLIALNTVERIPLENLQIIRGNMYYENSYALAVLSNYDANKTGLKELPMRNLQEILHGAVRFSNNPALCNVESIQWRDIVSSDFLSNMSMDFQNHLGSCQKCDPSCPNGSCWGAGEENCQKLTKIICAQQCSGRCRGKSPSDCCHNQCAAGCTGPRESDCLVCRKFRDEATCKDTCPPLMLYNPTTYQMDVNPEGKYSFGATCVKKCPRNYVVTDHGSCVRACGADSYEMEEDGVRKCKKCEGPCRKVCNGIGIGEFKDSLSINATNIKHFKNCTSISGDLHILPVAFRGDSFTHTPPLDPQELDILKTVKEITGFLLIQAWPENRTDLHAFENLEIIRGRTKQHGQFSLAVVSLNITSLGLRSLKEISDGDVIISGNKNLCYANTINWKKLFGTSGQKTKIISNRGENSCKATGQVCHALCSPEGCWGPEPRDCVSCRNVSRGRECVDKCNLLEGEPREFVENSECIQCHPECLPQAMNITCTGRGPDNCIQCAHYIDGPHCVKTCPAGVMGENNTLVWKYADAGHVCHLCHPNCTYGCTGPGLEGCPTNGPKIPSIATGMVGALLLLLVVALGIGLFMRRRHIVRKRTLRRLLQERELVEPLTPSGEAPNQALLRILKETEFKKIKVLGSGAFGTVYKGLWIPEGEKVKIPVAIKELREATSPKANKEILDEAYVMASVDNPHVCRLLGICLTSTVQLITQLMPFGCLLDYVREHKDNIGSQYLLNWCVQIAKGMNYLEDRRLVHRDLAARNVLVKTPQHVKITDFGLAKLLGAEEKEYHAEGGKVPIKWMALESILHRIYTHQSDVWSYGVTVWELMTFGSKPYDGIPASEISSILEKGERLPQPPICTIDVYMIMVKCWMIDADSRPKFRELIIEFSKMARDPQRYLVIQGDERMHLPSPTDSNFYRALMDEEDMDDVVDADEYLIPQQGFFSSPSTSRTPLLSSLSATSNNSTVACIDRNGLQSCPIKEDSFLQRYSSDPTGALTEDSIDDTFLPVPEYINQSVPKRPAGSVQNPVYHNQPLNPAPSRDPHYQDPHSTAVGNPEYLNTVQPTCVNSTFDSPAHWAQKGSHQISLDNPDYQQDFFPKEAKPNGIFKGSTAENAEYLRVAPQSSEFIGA

Regarding `CN(C)C/C=C/C(=O)Nc1cc2c(Nc3ccc(F)c(Cl)c3)ncnc2cc1O[C@H]1CCOC1` [AFATINIB], the IC50 in assay [1] was 5 to 10 µM; in assay [2], < 0.01 µM; in assay [3], 1 µM; in assay [4] it was 0.1 µM; in assay [5], 0.1 µM.
`CNC(=O)Nc1ccc(S(=O)(=O)Nc2cccc(-c3nc(-c4ccc(NC(=O)c5cccnc5)cc4Cl)no3)c2)cc1`: the half-inhibitory concentration (IC50) in assay [6] stood at 1.3 µM.
For `C#Cc1ccc(NC(=O)Nc2cccc(-c3nc(-c4ccc(NC(=O)c5cccnc5)cc4Cl)no3)c2)cc1`, the IC50 in assay [6] is > 10 µM.
For `CC(=O)Nc1ccc(S(=O)(=O)Nc2cccc(-c3nc(-c4ccc(NC(=O)c5cccnc5)cc4Cl)no3)c2)cc1C`, in assay [6], the IC50 was > 10 µM.
Same read-out and setting: the figure for `O=C(Nc1ccc(-c2noc(-c3cccc(NS(=O)(=O)c4ccc(NC(=O)N5CCCCC5)cc4)c3)n2)c(Cl)c1)c1cccnc1` is > 10 µM.
Consider `CC(=O)Nc1ccc(NC(=O)Nc2cccc(-c3nc(-c4ccc(NC(=O)c5cccnc5)cc4Cl)no3)c2)cc1Cl`, for which the IC50 in assay [6] was > 10 µM.
Regarding `COc1ccc(NC(=O)Nc2cccc(-c3nc(-c4ccc(NC(=O)c5cccnc5)cc4Cl)no3)c2)cc1C(F)(F)F`, the IC50 in assay [6] is 1.7 µM. Also, in assay [7], the result was inactive. In assay [8], the result was Active.
In the case of `O=C(Nc1ccccc1)Nc1cccc(-c2nc(-c3ccc(NC(=O)c4cccnc4)cc3Cl)no2)c1`, the IC50 in assay [6] was > 10 µM.
On the same count and under the same terms, with `O=C(Nc1ccc(-c2noc(-c3cccc(NS(=O)(=O)c4ccc(C(F)(F)F)cc4)c3)n2)c(Cl)c1)c1cccnc1` the figure was > 10 µM; with `O=C(Nc1ccc(-c2noc(-c3cccc(NS(=O)(=O)c4ccc(NC(=O)N5CCOCC5)cc4)c3)n2)c(Cl)c1)c1cccnc1`, > 10 µM; with `COc1cc(NC(=O)c2cccnc2)ccc1-c1noc(-c2cccc(NS(=O)(=O)c3ccc(NC(C)=O)cc3)c2)n1`, > 10 µM.
As for `CC(=O)Nc1ccc(NC(=O)Nc2cccc(-c3nc(-c4ccc(NC(=O)c5cccnc5)cc4Cl)no3)c2)cc1`, the half-maximal inhibitory concentration (IC50) in assay [6] was > 10 µM.
With `C=CC(=O)Nc1cc(Nc2nccc(-c3cn(C)c4ccccc34)n2)c(OC)cc1N(C)CCN(C)C` [OSIMERTINIB], the IC50 is 5 µM in assay [1]; < 0.01 µM in assay [2]; […] in assay [3]; 0.01 µM in assay [4]; 0.1 µM in assay [5].
Consider `COc1ccc(NC(=O)Nc2cccc(-c3nc(-c4ccc(NC(=O)c5cccnc5)cc4Cl)no3)c2)cc1`, for which the IC50 in assay [6] was 3 µM.
Take `CC(=O)Nc1ccc(S(=O)(=O)Nc2cccc(-c3nc(-c4ccc(NC(=O)c5cccnc5)cc4Cl)no3)c2)cc1Cl`: the IC50 in assay [6] is > 10 µM.
Turning to `CC(=O)Nc1ccc(S(=O)(=O)Nc2cccc(-c3nc(-c4ccc(NC(=O)c5cccnc5)cc4)no3)c2)cc1`, the IC50 in assay [6] was 5.2 µM.
Consider `O=C(Nc1cccc(-c2nc(-c3ccc(NC(=O)c4cccnc4)cc3Cl)no2)c1)Nc1cc(C(F)(F)F)cc(C(F)(F)F)c1`, for which, in assay [6], the IC50 stood at 1.9 µM.
As to `O=C(Nc1ccc(-c2noc(-c3cccc(NS(=O)(=O)c4cccc(Cl)c4)c3)n2)c(Cl)c1)c1cccnc1`, the IC50 in assay [6] was > 10 µM.
In the case of `CCN(CC)C(=O)Nc1ccc(S(=O)(=O)Nc2cccc(-c3nc(-c4ccc(NC(=O)c5cccnc5)cc4Cl)no3)c2)cc1`, in assay [6], the IC50 worked out at 8.7 µM.
Take `CS(=O)(=O)Nc1ccc(NC(=O)Nc2cccc(-c3nc(-c4ccc(NC(=O)c5cccnc5)cc4Cl)no3)c2)cc1`: the IC50 in assay [6] was determined as 0.6 µM. The outcome in assay [7] was inactive. In addition, the result in assay [8] was Active.
With `NS(=O)(=O)c1ccc(NC(=O)Nc2cccc(-c3nc(-c4ccc(NC(=O)c5cccnc5)cc4Cl)no3)c2)cc1`, the IC50 in assay [6] was > 10 µM.
On to `O=C(Nc1ccc(S(=O)(=O)Nc2cccc(-c3nc(-c4ccc(NC(=O)c5cccnc5)cc4Cl)no3)c2)cc1)NC1CCCC1`, for which the IC50 in assay [6] is > 10 µM.
With `C#Cc1cccc(Nc2ncnc3cc(OCCOC)c(OCCOC)cc23)c1` [ERLOTINIB], the IC50 in assay [2] is 0.1 µM; in assay [3], 10 µM; in assay [4], 5 µM; in assay [5], > 20 µM.
As to `CC(=O)Nc1ccc(S(=O)(=O)Nc2cccc(-c3nc(-c4ccc(NC(=O)c5cccnc5)c(Cl)c4)no3)c2)cc1`, the IC50 in assay [6] stood at 4.5 µM.
Still for that read-out and setting: with `COc1cc(-c2noc(-c3cccc(NS(=O)(=O)c4ccc(NC(C)=O)cc4)c3)n2)ccc1NC(=O)c1cccnc1` the figure was > 10 µM.
Still for that read-out and setting: the figure for `O=C(Nc1ccc(-c2noc(-c3cccc(NS(=O)(=O)c4ccccc4)c3)n2)c(Cl)c1)c1cccnc1` is > 10 µM; for `O=C(Nc1ccc(Cl)cc1)Nc1cccc(-c2nc(-c3ccc(NC(=O)c4cccnc4)cc3Cl)no2)c1` it is > 10 µM.
Still for that read-out and setting: with `NC(=O)Nc1ccc(NC(=O)Nc2cccc(-c3nc(-c4ccc(NC(=O)c5cccnc5)cc4Cl)no3)c2)cc1C(F)(F)F` the figure was 3.4 µM; with `O=C(Nc1cccc(-c2nc(-c3ccc(NC(=O)c4cccnc4)cc3Cl)no2)c1)c1ccccc1`, 12.8 µM.
In the case of `COc1cccc(NC(=O)Nc2cccc(-c3nc(-c4ccc(NC(=O)c5cccnc5)cc4Cl)no3)c2)c1`, the IC50 in assay [6] stood at 6.7 µM.
With `O=C(Nc1cccc(-c2nc(-c3ccc(NC(=O)c4cccnc4)cc3Cl)no2)c1)Nc1ccc(NC(=O)C2CCCC2)c(C(F)(F)F)c1`, the IC50 in assay [6] was 0.3 µM. Moreover, the outcome in assay [7] and in assay [8] was Active.
Turning to `COc1cccc(S(=O)(=O)Nc2cccc(-c3nc(-c4ccc(NC(=O)c5cccnc5)cc4Cl)no3)c2)c1`, in assay [6], the IC50 was > 10 µM.
Regarding `CCNC(=O)Nc1ccc(S(=O)(=O)Nc2cccc(-c3nc(-c4ccc(NC(=O)c5cccnc5)cc4Cl)no3)c2)cc1`, the IC50 in assay [6] worked out at 3.1 µM.
As for `NS(=O)(=O)c1ccc(S(=O)(=O)Nc2cccc(-c3nc(-c4ccc(NC(=O)c5cccnc5)cc4Cl)no3)c2)cc1`, the IC50 in assay [6] was > 10 µM.
Consider `O=C(Nc1ccc(-c2noc(-c3cccc(NS(=O)(=O)c4ccc(NC(=O)N5CCCC5)cc4)c3)n2)c(Cl)c1)c1cccnc1`, for which the IC50 in assay [6] amounted to 5.8 µM.
Consider `NS(=O)(=O)Nc1ccc(NC(=O)Nc2cccc(-c3nc(-c4ccc(NC(=O)c5cccnc5)cc4Cl)no3)c2)cc1`, for which the IC50 in assay [6] was determined as 8.9 µM.
Consider `CC(=O)Nc1ccc(S(=O)(=O)Nc2cccc(-c3nc(-c4ccc(NC(=O)c5cccnc5)c(C(F)(F)F)c4)no3)c2)cc1`, for which the IC50 in assay [6] was > 10 µM.
As for `NC(=O)Nc1ccc(S(=O)(=O)Nc2cccc(-c3nc(-c4ccc(NC(=O)c5cccnc5)cc4Cl)no3)c2)cc1`, in assay [6], the IC50 worked out at 2.8 µM.
Regarding `CS(=O)(=O)Nc1ccc(NC(=O)Nc2cccc(-c3nc(-c4ccc(NC(=O)c5cccnc5)cc4Cl)no3)c2)cc1Cl`, the IC50 in assay [6] amounted to 0.6 µM. The result in assay [7] was inactive. Besides, the result in assay [8] was Active.
With `CC(=O)Nc1ccc(S(=O)(=O)Nc2cccc(-c3nc(-c4ccc(NC(=O)c5cccnc5)cc4Cl)no3)c2)cc1`, the IC50 in assay [6] was 2.5 µM.
Consider `O=C(Nc1ccc(NS(=O)(=O)C2CC2)cc1)Nc1cccc(-c2nc(-c3ccc(NC(=O)c4cccnc4)cc3Cl)no2)c1`, for which the IC50 in assay [6] was 0.3 µM. Moreover, the result in assay [7] and in assay [8] was Active.
As for `O=C(Nc1cccc(-c2nc(-c3ccc(NC(=O)c4cccnc4)cc3Cl)no2)c1)Nc1cccc(C(F)(F)F)c1`, the half-inhibitory concentration (IC50) in assay [6] was found to be 1.9 µM. Moreover, the result in assay [7] was inactive. Moreover, the result in assay [8] was Active.
For the compound `CC(=O)Nc1ccc(S(=O)(=O)Nc2cccc(-c3nc(-c4ccc(NC(=O)c5cccnc5)cc4C(F)(F)F)no3)c2)cc1`, the IC50 in assay [6] is > 10 µM.
Same read-out and setting: with `Cc1ccc(NC(=O)Nc2cccc(-c3nc(-c4ccc(NC(=O)c5cccnc5)cc4Cl)no3)c2)cc1` the figure was 3.5 µM; with `CC(=O)Nc1ccc(NC(=O)Nc2cccc(-c3nc(-c4ccc(NC(=O)c5cccnc5)cc4Cl)no3)c2)cc1Br`, 1 µM.
Take `O=C(Nc1cccc(-c2nc(-c3ccc(NC(=O)c4cccnc4)cc3Cl)no2)c1)Nc1ccc(NC(=O)c2cccs2)c(C(F)(F)F)c1`: in assay [6], the IC50 was determined as 2.9 µM.
In the case of `O=C(Nc1cccc(-c2nc(-c3ccc(NC(=O)c4cccnc4)cc3Cl)no2)c1)Nc1ccc(Cl)c(C(F)(F)F)c1`, in assay [6], the IC50 was 1.9 µM.
`CS(=O)(=O)Nc1cccc(NC(=O)Nc2cccc(-c3nc(-c4ccc(NC(=O)c5cccnc5)cc4Cl)no3)c2)c1`: in assay [6], the IC50 is > 10 µM.
`C#Cc1cccc(NC(=O)Nc2cccc(-c3nc(-c4ccc(NC(=O)c5cccnc5)cc4Cl)no3)c2)c1`: in assay [6], the IC50 is > 10 µM.
For `CS(=O)(=O)Nc1ccc(NC(=O)Nc2cccc(-c3nc(-c4ccc(NC(=O)c5cccnc5)cc4Cl)no3)c2)cc1Br`, the half-inhibitory concentration (IC50) in assay [6] was found to be 0.7 µM.
`CS(=O)(=O)Nc1ccc(NC(=O)Nc2cccc(-c3nc(-c4ccc(NC(=O)c5cccnc5)cc4Cl)no3)c2)cc1C(F)(F)F`: the IC50 in assay [6] was found to be 0.7 µM.
For `Cc1ccc(S(=O)(=O)Nc2cccc(-c3nc(-c4ccc(NC(=O)c5cccnc5)cc4Cl)no3)c2)cc1`, the IC50 in assay [6] is > 10 µM.
